In ChEMBL document CHEMBL1123950, “N-(Retinoyl)amino acids. Synthesis and chemopreventive activity in vitro” (1988):

Columns and labels:
Cricetinae gen. sp. [1] = assay: Cultures with marked degree of squamous metaplasia at a concentration of 10e-10; assay type: functional, Cricetulus griseus
Procedure, shortened: (§1)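 Tracheas from 29-31-day-old hamsters fed a vitamin A free diet; cultured in serum-free CMRL 1066 (insulin 1.0 μg/mL, hydrocortisone hemisuccinate 0.1 μg/mL, glutamine 2 mM, Garamycin 50 μg/mL), 50% O2/45% N2/5% CO2, rocked, 36 °C. Retinoid-free 3 days, then retinoid in DMSO (final 0.1%) for 7 days; medium and gas changed three times. Formalin-fixed day 10; squamous metaplasia graded: mild 2-10%, marked 10-40%, severe >40%.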

Cricetinae gen. sp. [2] = assay: Cultures with marked degree of squamous metaplasia at a concentration of 10e-11; assay type: functional, Cricetulus griseus; procedure, shortened: as §1
Cricetinae gen. sp. [3] = assay: Cultures with marked degree of squamous metaplasia at a concentration of 10e-8 M; assay type: functional, Cricetulus griseus; procedure, shortened: as §1
Cricetinae gen. sp. [4] = assay: Cultures with marked degree of squamous metaplasia at a concentration of 10e-9; assay type: functional, Cricetulus griseus; procedure, shortened: as §1
Cricetinae gen. sp. [5] = assay: Cultures with mild degree of squamous metaplasia at a concentration of 10e-10; assay type: functional, Cricetulus griseus; procedure, shortened: as §1
Cricetinae gen. sp. [6] = assay: Cultures with mild degree of squamous metaplasia at a concentration of 10e-11; assay type: functional, Cricetulus griseus; procedure, shortened: as §1
HEp-2 [7] = assay: Viability of human epidermoid carcinoma cells (H.Ep-2) at a concentration 10 ug/mL; assay type: functional
Procedure, shortened: (§2)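 Human epidermoid carcinoma H.Ep.-2 cells, clone-colony viability assay with retinoid at 1-40 μg/mL; incubated 37 °C for 12 days, stained, colonies counted. % of control = 100 × treated colonies/control colonies.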

HEp-2 [8] = assay: Viability of human epidermoid carcinoma cells (H.Ep-2) at a concentration 1 ug/mL; assay type: functional; procedure, shortened: as §2
HEp-2 [9] = assay: Viability of human epidermoid carcinoma cells (H.Ep-2) at a concentration 20 ug/mL; assay type: functional; procedure, shortened: as §2
HEp-2 [10] = assay: Viability of human epidermoid carcinoma cells (H.Ep-2) at a concentration 40 ug/mL; assay type: functional; procedure, shortened: as §2
Cricetinae gen. sp. [11] = assay: Cultures with severe degree of squamous metaplasia at a concentration of 10e-9; assay type: functional, Cricetulus griseus
Procedure, shortened: (§3)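 Tracheas from 29-31-day-old hamsters kept on a vitamin A free diet, cultured in serum-free CMRL 1066 (insulin 1.0 μg/mL, hydrocortisone hemisuccinate 0.1 μg/mL, glutamine 2 mM, Garamycin 50 μg/mL), 50% O2/45% N2/5% CO2, rocked at 36 °C. Retinoid-free for 3 days, then retinoid in DMSO (0.1% final) for 7 days. Fixed in formalin; squamous metaplasia graded mild 2-10%, marked 10-40%, severe >40%.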

Cricetinae gen. sp. [12] = assay: Cultures with mild degree of squamous metaplasia at a concentration of 10e-8 M; assay type: functional, Cricetulus griseus; procedure, shortened: as §1
Cricetinae gen. sp. [13] = assay: Cultures with mild degree of squamous metaplasia at a concentration of 10e-9; assay type: functional, Cricetulus griseus; procedure, shortened: as §1
Cricetinae gen. sp. [14] = assay: Cultures with minimal degree of squamous metaplasia at a concentration of 10e-10; assay type: functional, Cricetulus griseus; procedure, shortened: as §1
Cricetinae gen. sp. [15] = assay: Cultures with minimal degree of squamous metaplasia at a concentration of 10e-11; assay type: functional, Cricetulus griseus; procedure, shortened: as §1
Cricetinae gen. sp. [16] = assay: Cultures with minimal degree of squamous metaplasia at a concentration of 10e-8 M; assay type: functional, Cricetulus griseus; procedure, shortened: as §1
Cricetinae gen. sp. [17] = assay: Cultures with minimal degree of squamous metaplasia at a concentration of 10e-9; assay type: functional, Cricetulus griseus; procedure, shortened: as §1
Cricetinae gen. sp. [18] = assay: Cultures with no evidence of squamous metaplasia at a concentration of 10e-10; assay type: functional, Cricetulus griseus; procedure, shortened: as §1
Cricetinae gen. sp. [19] = assay: Cultures with no evidence of squamous metaplasia at a concentration of 10e-11; assay type: functional, Cricetulus griseus; procedure, shortened: as §1
Cricetinae gen. sp. [20] = assay: Cultures with no evidence of squamous metaplasia at a concentration of 10e-8 M; assay type: functional, Cricetulus griseus; procedure, shortened: as §1
Cricetinae gen. sp. [21] = assay: Cultures with no evidence of squamous metaplasia at a concentration of 10e-9; assay type: functional, Cricetulus griseus; procedure, shortened: as §1
Cricetinae gen. sp. [22] = assay: Cultures with severe degree of squamous metaplasia at a concentration of 10e-11; assay type: functional, Cricetulus griseus; procedure, shortened: as §3
Cricetinae gen. sp. [23] = assay: Cultures with severe degree of squamous metaplasia at a concentration of 10e-8 M; assay type: functional, Cricetulus griseus; procedure, shortened: as §3
Cricetinae gen. sp. [24] = assay: Reversal of keratinization in vitamin A deficient hamster trachea culture at a concentration of 10e-8 M; assay type: functional, Cricetulus griseus; conditions: read-out: ED50 (the source's name); procedure, shortened: as §3
L1210 [25] = assay: Inhibition of proliferation of L1210 cells in culture at a concentration 10 ug/mL; assay type: functional, Mus musculus; design: scale not given: the % may be the effect or the level left
Procedure, shortened: (§4)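 L1210 suspension of about 10⁵ cells treated with retinoid at 1-40 μg/mL, 37 °C for 48 h; cells counted at 0 and 48 h, three cultures averaged per concentration. % of control = 100 × (treated 48 h − 0 h count)/(control 48 h − 0 h count).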

L1210 [26] = assay: Inhibition of proliferation of L1210 cells in culture at a concentration 1 ug/mL; assay type: functional, Mus musculus; design: scale not given: the % may be the effect or the level left; procedure, shortened: as §4
L1210 [27] = assay: Inhibition of proliferation of L1210 cells in culture at a concentration 20 ug/mL; assay type: functional, Mus musculus; design: scale not given: the % may be the effect or the level left; procedure, shortened: as §4
Cricetinae gen. sp. [28] = assay: Cultures with severe degree of squamous metaplasia at a concentration of 10e-10; assay type: functional, Cricetulus griseus; procedure, shortened: as §1
Cricetinae gen. sp. [29] = assay: Cultures with marked degree of squamous metaplasia at a conc of 10e-10 M; assay type: functional, Cricetulus griseus; procedure, shortened: as §1
Cricetinae gen. sp. [30] = assay: Cultures with marked degree of squamous metaplasia at a conc of 10e-8 M; assay type: functional, Cricetulus griseus; procedure, shortened: as §1
Cricetinae gen. sp. [31] = assay: Cultures with marked degree of squamous metaplasia at a conc of 10e-9 M; assay type: functional, Cricetulus griseus; procedure, shortened: as §1
Cricetinae gen. sp. [32] = assay: Cultures with mild degree of squamous metaplasia at a conc of 10e-10 M; assay type: functional, Cricetulus griseus; procedure, shortened: as §1
Cricetinae gen. sp. [33] = assay: Cultures with mild degree of squamous metaplasia at a conc of 10e-11 M; assay type: functional, Cricetulus griseus; procedure, shortened: as §1
Cricetinae gen. sp. [34] = assay: Cultures with mild degree of squamous metaplasia at a conc of 10e-8 M; assay type: functional, Cricetulus griseus; procedure, shortened: as §1
Cricetinae gen. sp. [35] = assay: Cultures with minimal degree of squamous metaplasia at a conc of 10e-10 M; assay type: functional, Cricetulus griseus; procedure, shortened: as §1
Cricetinae gen. sp. [36] = assay: Cultures with minimal degree of squamous metaplasia at a conc of 10e-11 M; assay type: functional, Cricetulus griseus; procedure, shortened: as §1
Cricetinae gen. sp. [37] = assay: Cultures with minimal degree of squamous metaplasia at a conc of 10e-8 M; assay type: functional, Cricetulus griseus; procedure, shortened: as §1
Cricetinae gen. sp. [38] = assay: Cultures with minimal degree of squamous metaplasia at a conc of 10e-9 M; assay type: functional, Cricetulus griseus; procedure, shortened: as §1
Cricetinae gen. sp. [39] = assay: Cultures with no evidence of squamous metaplasia at a conc of 10e-10 M; assay type: functional, Cricetulus griseus; procedure, shortened: as §1
Cricetinae gen. sp. [40] = assay: Cultures with no evidence of squamous metaplasia at a conc of 10e-11 M; assay type: functional, Cricetulus griseus; procedure, shortened: as §1
Cricetinae gen. sp. [41] = assay: Cultures with no evidence of squamous metaplasia at a conc of 10e-8; assay type: functional, Cricetulus griseus; procedure, shortened: as §1
Cricetinae gen. sp. [42] = assay: Cultures with no evidence of squamous metaplasia at a conc of 10e-9 M; assay type: functional, Cricetulus griseus; procedure, shortened: as §1
Cricetinae gen. sp. [43] = assay: Cultures with severe degree of squamous metaplasia at a conc of 10e-10 M; assay type: functional, Cricetulus griseus; procedure, shortened: as §1
Cricetinae gen. sp. [44] = assay: Cultures with severe degree of squamous metaplasia at a conc of 10e-11 M; assay type: functional, Cricetulus griseus; procedure, shortened: as §1
Cricetinae gen. sp. [45] = assay: Cultures with severe degree of squamous metaplasia at a conc of 10e-8 M; assay type: functional, Cricetulus griseus; procedure, shortened: as §1
Cricetinae gen. sp. [46] = assay: Cultures with severe degree of squamous metaplasia at a conc of 10e-9 M; assay type: functional, Cricetulus griseus; procedure, shortened: as §1
Cricetinae gen. sp. [47] = assay: Reversal of keratinization in vitamin A deficient hamster trachea culture at a conc of 10e-8 M; assay type: functional, Cricetulus griseus; conditions: read-out: ED50 (the source's name); procedure, shortened: as §3
Cricetinae gen. sp. [48] = assay: Cultures with marked degree of squamous metaplasia at a conc of 10e-11 M; assay type: functional; procedure, shortened: as §1
Cricetinae gen. sp. [49] = assay: Cultures with mild degree of squamous metaplasia at a conc of 10e-9 M; assay type: functional, Cricetulus griseus; procedure, shortened: as §1

Compound CC1=C(/C=C/C(C)=C/C=C/C(C)=C/C(=O)NC(CC(C)C)C(=O)O)C(C)(C)CCC1 (centres undefined) has a Culture (Cricetinae gen. sp. [1]) of 32%, a Culture (Cricetinae gen. sp. [2]) of 58% and a Culture (Cricetinae gen. sp. [3]) of 0%. It also gave a Culture (Cricetinae gen. sp. [4]) of 9%, a Culture (Cricetinae gen. sp. [5]) of 16% and a Culture (Cricetinae gen. sp. [6]) of 14%. The Control (HEp-2 [7]) was 29%, the Control (HEp-2 [8]) was 73% and the Control (HEp-2 [9]) was 14%. It also gave a Control (HEp-2 [10]) of 25%, a Culture (Cricetinae gen. sp. [11]) of 0% and a Culture (Cricetinae gen. sp. [12]) of 4%. For the same compound, the Culture (Cricetinae gen. sp. [13]) was 4%, the Culture (Cricetinae gen. sp. [14]) was 0% and the Culture (Cricetinae gen. sp. [15]) was 0%. For the same compound, the Culture (Cricetinae gen. sp. [16]) was 0%, the Culture (Cricetinae gen. sp. [17]) was 0% and the Culture (Cricetinae gen. sp. [18]) was 48%. For the same compound, the Culture (Cricetinae gen. sp. [19]) was 14%, the Culture (Cricetinae gen. sp. [20]) was 96% and the Culture (Cricetinae gen. sp. [21]) was 87%. For the same compound, the Culture (Cricetinae gen. sp. [22]) was 14%, the Culture (Cricetinae gen. sp. [23]) was 0% and the EC50 (Cricetinae gen. sp. [24]) was 0.1 nM. For the same compound, the Control (L1210 [25]) was 62%, the Control (L1210 [26]) was 95% and the Control (L1210 [27]) was 20%. It also gave a Culture (Cricetinae gen. sp. [28]) of 4%.

In the case of CC1=C(/C=C/C(C)=C/C=C/C(C)=C/C(=O)NC(C)C(=O)O)C(C)(C)CCC1 (centres undefined), the Culture (Cricetinae gen. sp. [29]) is reported as 58%, the Culture (Cricetinae gen. sp. [30]) is reported as 0% and the Culture (Cricetinae gen. sp. [31]) is reported as 0%. For the same compound, the Culture (Cricetinae gen. sp. [32]) was 14%, the Culture (Cricetinae gen. sp. [33]) was 29% and the Culture (Cricetinae gen. sp. [34]) was 0%. It also gave a Culture (Cricetinae gen. sp. [35]) of 0%, a Culture (Cricetinae gen. sp. [36]) of 0% and a Culture (Cricetinae gen. sp. [37]) of 0%. It also gave a Culture (Cricetinae gen. sp. [38]) of 0%, a Culture (Cricetinae gen. sp. [39]) of 14% and a Culture (Cricetinae gen. sp. [40]) of 0%. It also gave a Culture (Cricetinae gen. sp. [41]) of 100%, a Culture (Cricetinae gen. sp. [42]) of 72% and a Culture (Cricetinae gen. sp. [43]) of 14%. For the same compound, the Culture (Cricetinae gen. sp. [44]) was 14%, the Culture (Cricetinae gen. sp. [45]) was 0% and the Culture (Cricetinae gen. sp. [46]) was 14%. It also gave an EC50 (Cricetinae gen. sp. [47]) of 0.4 nM, a Culture (Cricetinae gen. sp. [48]) of 57% and a Culture (Cricetinae gen. sp. [49]) of 14%.
